Legend:
Type in all cases: ADME
Cytochrome P450 2E1 [1] = biological target: T1, Cytochrome P450 2E1 (Homo sapiens, UniProt P05181); assay: Drug level assessed as human CYP2E1-mediated compound formation using 50 uM phenethylisothiocyanate in presence of reductase and NADPH after 30 mins by LC-MS/MS method; conditions: recombinant enzyme, 0.5 h
Method in brief: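 Recombinant human CYP2E1 (1 µM) with reductase (1 µM) reconstituted in DLPC (100 µg/ml), preincubated with 2 mM GSH. PEITC added to a final 50 µM with NADPH at a final 1.2 mM, then incubated 30 min at 30°C. Controls lacked NADPH. Metabolites and GSH conjugates recovered by C18 solid-phase extraction and analysed by positive-ion ESI LC-MS/MS.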

Liver microsome = assay: Drug level in human liver microsomes treated with 50 uM phenethylisothiocyanate after 30 mins by ESI LC-MS/MS method; conditions: 0.5 h
Method in brief: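 Human liver microsomes (0.5 mg protein/ml) in 50 mM potassium phosphate pH 7.4, preincubated 5 min with 2 mM GSH. PEITC added to a final 50 µM with NADPH at a final 1.2 mM, then incubated 30 min at 37°C. Controls lacked NADPH. GSH conjugate recovered by C18 solid-phase extraction and analysed by positive-ion LC-MS/MS.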

Cytochrome P450 2E1 [2] = biological target: T1, Cytochrome P450 2E1; assay: Inhibition of human CYP2E1 expressed in Escherichia coli MV1304 assessed as reduction in 7-EFC O-de-ethylation activity at 10 uM after 10 mins in presence of reductase by spectrofluorometry
Method in brief: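 Reconstituted CYP2E1/reductase (1 µM each, 100 µg/ml DLPC, catalase, 50 mM K phosphate pH 7.4) incubated 10 min at 30°C with PIC at 0- to 100-fold molar excess; PIC in acetonitrile, 1% final. Aliquots diluted into secondary mix (0.1 mM 7-EFC, 0.2 mM NADPH, BSA) for 10 min; 7-HFC read at ex 410/em 510 nm. Three experiments in duplicate.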

Cytochrome P450 2E1 [3] = biological target: T1, Cytochrome P450 2E1; assay: Retention time assessed as human CYP2E1-mediated compound formation using 50 uM phenethylisothiocyanate in presence of reductase and NADPH after 30 mins by LC-MS/MS method; conditions: recombinant enzyme, 0.5 h
Method in brief: (§1)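 CYP2E1 (1 µM) and reductase (1 µM) reconstituted with lipid (100 µg/ml) and preincubated with 2 mM GSH. PEITC (final 50 µM) and NADPH (final 1.2 mM) then added, 30 min at 30°C; controls ran without NADPH. Products were taken up by C18 solid-phase extraction and analysed by positive-ion ESI LC-MS/MS, one full scan plus two data-dependent scans.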

Cytochrome P450 2E1 [4] = biological target: T1, Cytochrome P450 2E1; assay: Inactivation of human CYP2E1 expressed in Escherichia coli MV1304 assessed as remaining P450 level at 25 uM after dialysis by CO difference spectral method
Method in brief: (§2)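 CYP2E1 and reductase (1 µM each) reconstituted with DLPC (100 µg/ml) plus catalase in 50 mM K phosphate pH 7.4. Incubated 10 min at 30°C with 25 µM PEITC ± 1.2 mM NADPH; control had neither. Then dialysed overnight at 4°C against phosphate buffer with 20% glycerol and 0.1 mM EDTA. Read-outs: P450 by reduced CO difference spectrum (ε450 91 mM⁻¹cm⁻¹), heme by HPLC, and 7-EFC O-de-ethylation after re-adding lipid (50 µg/ml) ± fresh reductase (1 µM). Two experiments in duplicate.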

CYP2E1 [5] = biological target: T2, CYP2E1 (Homo sapiens, UniProt P05181); assay: Inactivation of human CYP2E1 expressed in Escherichia coli MV1304 assessed as remaining enzyme activity at 25 uM after dialysis in presence of fresh reductase by 7-EFC O-de-ethylation activity detection based spectrofluorometry; conditions: probe 7-EFC (O-de-ethylation), read-out: Activity; method in brief: as §2
Cytochrome P450 2E1 [6] = biological target: T1, Cytochrome P450 2E1; assay: Inhibition of human CYP2E1 expressed in Escherichia coli MV1304 assessed as reduction in 7-EFC O-de-ethylation activity in absence of cytochrome b5 by spectrofluorometry
Method in brief: (§3)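 Primary mix: 1 µM CYP2E1, 1 µM reductase, 100 µg/ml DLPC and catalase in 50 mM K phosphate pH 7.4, with PEITC 0–50 µM (methanol 1% final). Started with 1.2 mM NADPH at 30°C and sampled at 0–5 min. Aliquots assayed for 10 min with 0.1 mM 7-EFC and 0.2 mM NADPH; fluorescence read at ex 410/em 510 nm. Inactivation kinetics from a double-reciprocal plot. Six experiments in duplicate.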

Cytochrome P450 2E1 [7] = biological target: T1, Cytochrome P450 2E1; assay: Drug metabolism assessed as human CYP2E1-mediated phenethylamine formation at 50 uM in presence of reductase and NADPH after 30 mins by LC-MS/MS method; conditions: recombinant enzyme, 0.5 h; method in brief: as §1
Cytochrome P450 2E1 [8] = biological target: T1, Cytochrome P450 2E1; assay: Inhibition of human CYP2E1 expressed in Escherichia coli MV1304 assessed as reduction in 7-EFC O-de-ethylation activity by spectrofluorometry; method in brief: as §3
Cytochrome P450 2E1 [9] = biological target: T1, Cytochrome P450 2E1; assay: Covalent binding to human CYP2E1 expressed in Escherichia coli MV1304 assessed as protein-adduct formation at 25 uM after 10 mins by ESI LC-MS/MS method
Method in brief: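 CYP2E1 (1 µM) reconstituted with lipid only (100 µg/ml), no reductase, incubated 10 min at 30°C; control received methanol. Samples (50 µl) analysed by ESI LC-MS/MS on a C18 reverse-phase column equilibrated with 35% acetonitrile/0.1% TFA. Protein envelopes deconvoluted to give the intact protein mass. Mean of two injections.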

Cytochrome P450 2E1 [10] = biological target: T1, Cytochrome P450 2E1; assay: Inactivation of human CYP2E1 expressed in Escherichia coli MV1304 assessed as remaining heme level at 25 uM in presence of 1.2 mM NADPH after dialysis by HPLC method; method in brief: as §2
Cytochrome P450 2E1 [11] = biological target: T1, Cytochrome P450 2E1; assay: (§4) Inhibition of human CYP2E1 expressed in Escherichia coli MV1304 assessed as reduction in 7-EFC O-de-ethylation activity by spectrofluorometry based double reciprocal plot
Method in brief: (§5)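 Reconstituted CYP2E1 (1 µM) with reductase (1 µM), 100 µg/ml DLPC and catalase, in 50 mM KPi pH 7.4. PEITC 0–50 µM was added (1% methanol final) and the reaction started with 1.2 mM NADPH at 30°C. Aliquots taken at 0–5 min were assayed for 10 min with 0.1 mM 7-EFC and 0.2 mM NADPH; 7-HFC fluorescence was read. Inactivation rates were analysed by double-reciprocal plot. Six experiments, each in duplicate.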

CYP2E1 [12] = biological target: T2, CYP2E1; assay: as §4; conditions: human, probe 7-EFC (O-de-ethylation); method in brief: as §5
Cytochrome P450 2E1 [13] = biological target: T1, Cytochrome P450 2E1; assay: Inactivation of human CYP2E1 expressed in Escherichia coli MV1304 assessed as remaining heme level at 25 uM after dialysis by HPLC method; method in brief: as §2
Cytochrome P450 2E1 [14] = biological target: T1, Cytochrome P450 2E1; assay: Inhibition of human CYP2E1 expressed in Escherichia coli MV1304 assessed as partition ratio for enzyme inactivation
Method in brief: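 Reconstituted CYP2E1 (1 µM) with reductase (1 µM), 100 µg/ml DLPC and catalase, in 50 mM KPi pH 7.4. Incubated with increasing PEITC plus 1.2 mM NADPH for 10 min at 30°C until inactivation was complete. Residual 7-EFC O-de-ethylation was read by fluorescence (ex 410/em 510 nm). Percent activity remaining was plotted against PEITC:P450 molar ratio. The turnover number (r+1) was taken from the intercept of the regression lines. Mean of three experiments.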

Cytochrome P450 2E1 [15] = biological target: T1, Cytochrome P450 2E1; assay: Inhibition of human CYP2E1 expressed in Escherichia coli MV1304 assessed as reduction in 7-EFC O-de-ethylation activity at 50 uM added 1 min before NADPH addition in presence of 1 mM GSH by spectrofluorometry; conditions: TDE = time-dependent effect
Method in brief: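 Reconstituted CYP2E1/reductase (1 µM each, DLPC, catalase, pH 7.4 phosphate). Arms: 1.2 mM NADPH alone, with 50 µM PEITC, or with 50 µM PEITC plus 1 mM GSH. PEITC added 1 min before NADPH; incubation at 30°C. Residual 7-EFC O-de-ethylation measured at 0, 2, 4, 6 and 12 min by 7-HFC fluorescence.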

Cytochrome P450 2E1 [16] = biological target: T1, Cytochrome P450 2E1; assay: Drug metabolism assessed as human CYP2E1-mediated phenethylamine formation at 50 uM in presence of reductase and absence of NADPH after 30 mins by LC-MS/MS method; conditions: recombinant enzyme, 0.5 h; method in brief: as §1
CYP2E1 [17] = biological target: T2, CYP2E1; assay: Inactivation of human CYP2E1 expressed in Escherichia coli MV1304 assessed as remaining enzyme activity at 25 uM after dialysis by 7-EFC O-de-ethylation activity detection based spectrofluorometry; conditions: probe 7-EFC (O-de-ethylation), read-out: Activity; method in brief: as §2
CYP2E1 [18] = biological target: T2, CYP2E1; assay: Inactivation of human CYP2E1 expressed in Escherichia coli MV1304 assessed as remaining enzyme activity at 25 uM in presence of 1.2 mM NADPH after dialysis in presence of fresh reductase by 7-EFC O-de-ethylation activity detection based spectrofluorometry; conditions: probe 7-EFC (O-de-ethylation), read-out: Activity; method in brief: as §2
CYP2E1 [19] = biological target: T2, CYP2E1; assay: Inactivation of human CYP2E1 expressed in Escherichia coli MV1304 assessed as remaining enzyme activity at 25 uM in presence of 1.2 mM NADPH after dialysis by 7-EFC O-de-ethylation activity detection based spectrofluorometry; conditions: probe 7-EFC (O-de-ethylation), read-out: Activity; method in brief: as §2
Cytochrome P450 2E1 [20] = biological target: T1, Cytochrome P450 2E1; assay: Inactivation of human CYP2E1 expressed in Escherichia coli MV1304 assessed as remaining P450 level at 25 uM in presence of 1.2 mM NADPH after dialysis by CO difference spectral method; method in brief: as §2

T1 sequence (P05181 whole entry): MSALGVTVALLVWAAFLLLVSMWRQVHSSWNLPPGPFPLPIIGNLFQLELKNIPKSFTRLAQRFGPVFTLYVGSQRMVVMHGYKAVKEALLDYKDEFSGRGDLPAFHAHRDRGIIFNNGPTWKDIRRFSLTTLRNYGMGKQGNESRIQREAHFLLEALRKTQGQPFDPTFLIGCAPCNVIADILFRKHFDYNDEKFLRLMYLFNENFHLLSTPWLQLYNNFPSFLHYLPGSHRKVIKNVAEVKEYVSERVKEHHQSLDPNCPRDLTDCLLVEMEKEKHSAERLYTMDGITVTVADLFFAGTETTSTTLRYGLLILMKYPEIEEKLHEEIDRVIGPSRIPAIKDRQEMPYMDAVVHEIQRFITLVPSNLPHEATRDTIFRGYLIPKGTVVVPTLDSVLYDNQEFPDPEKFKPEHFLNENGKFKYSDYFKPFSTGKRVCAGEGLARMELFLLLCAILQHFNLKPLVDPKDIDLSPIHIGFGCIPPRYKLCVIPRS
T2 sequence (P05181 whole entry): as above

With `N[C@@H](CCC(=O)N[C@@H](CSC(=O)NCCc1ccccc1)C(=O)NCC(=O)O)C(=O)O` the Drug metabolism (Cytochrome P450 2E1 [1]) was “metabolite_detected” and the Drug metabolism (Liver microsome) was “metabolite_detected”.
`O=C=NCCc1ccccc1` [PHENETHYL ISOCYANATE] was tested, and the “inhibition (INH)” value (Cytochrome P450 2E1 [2]) was “Not Active”.
`N[C@@H](CCC(=O)N[C@@H](CSC(=S)NCCc1ccccc1)C(=O)NCC(=O)O)C(=O)O` was tested, and the Drug metabolism (Cytochrome P450 2E1 [1]) was “metabolite_detected” and the Retention_time (Cytochrome P450 2E1 [3]) was 16.7 min.
For `S=C=NCCc1ccccc1` [PHENETHYLISOTHIOCYANATE], the Activity (Cytochrome P450 2E1 [4]) was 93%, the activity at 25 µM (CYP2E1 [5]) was 85% and the “inhibition (INH)” value (Cytochrome P450 2E1 [6]) was “Active”. The Drug metabolism (Cytochrome P450 2E1 [7]) was “metabolite_detected”, the “inhibition (INH)” value (Cytochrome P450 2E1 [8]) was “Dose-dependent effect and tde” and the Activity (Cytochrome P450 2E1 [9]) was “Not Active”. For the same molecule, the Activity (Cytochrome P450 2E1 [10]) was 64%, the Ki (Cytochrome P450 2E1 [11]) was 11 µM and the kinact (CYP2E1 [12]) was 0.00383 s⁻¹. The Activity (Cytochrome P450 2E1 [13]) was 100%, the Ratio (Cytochrome P450 2E1 [14]) was 12 and the “inhibition (INH)” value (Cytochrome P450 2E1 [15]) was “tde”. For the same molecule, the Drug metabolism (Cytochrome P450 2E1 [16]) was “metabolite_not_detected”, the activity at 25 µM (CYP2E1 [17]) was 82% and the activity at 25 µM (CYP2E1 [18]) was 26%. For the same molecule, the activity at 25 µM (CYP2E1 [19]) was 27% and the Activity (Cytochrome P450 2E1 [20]) was 42%.
With `NCCc1ccccc1` [PHENETHYLAMINE] the Retention_time (Cytochrome P450 2E1 [3]) was 12.7 min.
